Data published in ChEMBL document CHEMBL1144880, “Identification of phenylisoxazolines as novel and viable antibacterial agents active against Gram-positive pathogens” (J Med Chem, 2003).
≈ marks a conversion by molar mass, not a printed value.

Assays:
Format in all cases: functional
[1] = tested on: Staphylococcus epidermidis; experiment: In vitro minimum inhibitory concentration (MIC) against Staphylococcus epidermidis UC12084
Outline: (§1)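 MIC determined by standard broth microdilution, defined as the lowest drug concentration (µg/mL) inhibiting visible growth.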

Staphylococcus aureus [2] = experiment: In vitro minimum inhibitory concentration (MIC) against Staphylococcus aureus UC9213; outline: as §1
Streptococcus pneumoniae = experiment: In vitro minimum inhibitory concentration (MIC) against Streptococcus pneumoniae UC9912; outline: as §1
Enterococcus faecalis = experiment: In vitro minimum inhibitory concentration (MIC) against Enterococcus faecalis UC9217; outline: as §1
Escherichia coli = experiment: In vitro minimum inhibitory concentration (MIC) against Escherichia coli UC6674; outline: as §1
Haemophilus influenzae = experiment: In vitro minimum inhibitory concentration (MIC) against Haemophilus influenzae UC30063; outline: as §1
Moraxella catarrhalis = experiment: In vitro minimum inhibitory concentration (MIC) against Moraxella catarrhalis UC30610; outline: as §1
Staphylococcus aureus [3] = experiment: In vitro minimum inhibitory concentration (MIC) against Staphylococcus aureus UC12673; outline: as §1
Mus musculus = experiment: In Vivo effective dose required for antibacterial activity in a systemic mouse infection model (SMIM) upon peroral administration against Staphylococcus aureus UC9213; details: po
Outline: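 Compound was given orally at 1 and 5 h after infection. Deaths were monitored for at least 6 days, and ED50 (dose curing 50% of mice) was calculated by probit analysis.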

SMILES | MIC [1] | MIC (Staphylococcus aureus [2]) | MIC (Streptococcus pneumoniae) | MIC (Enterococcus faecalis) | MIC (Escherichia coli) | MIC (Haemophilus influenzae) | MIC (Moraxella catarrhalis) | MIC (Staphylococcus aureus [3]) | ED50 (Mus musculus)
CC(=O)NC[C@H]1CC(c2ccc(N3CCCC3)c(F)c2)=NO1 | 4 µg/mL (≈ 13.1 µM) | 4 µg/mL (≈ 13.1 µM) | 2 µg/mL (≈ 6.55 µM) | 8 µg/mL (≈ 26.2 µM) | > 16 µg/mL | > 16 µg/mL | > 16 µg/mL | 4 µg/mL (≈ 13.1 µM) | –
CC(=O)NC[C@H]1CC(c2ccc(-n3cncn3)c(F)c2)=NO1 | 8 µg/mL (≈ 26.4 µM) | > 16 µg/mL | 4 µg/mL (≈ 13.2 µM) | > 16 µg/mL | > 16 µg/mL | > 16 µg/mL | > 16 µg/mL | 16 µg/mL (≈ 52.8 µM) | –
CC(=O)NC[C@@H]1CC(c2ccc(N3CCN(C(=O)CO)CC3)c(F)c2)=NO1 | > 16 µg/mL | > 16 µg/mL | > 16 µg/mL | > 16 µg/mL | > 16 µg/mL | > 16 µg/mL | > 16 µg/mL | > 16 µg/mL | –
COc1ccc(-c2ccc(C3=NOC(CNC(C)=O)C3)cc2)ccc1=O (stereo not given) | 2 µg/mL (≈ 5.68 µM) | 4 µg/mL (≈ 11.4 µM) | 0.5 µg/mL (≈ 1.42 µM) | 4 µg/mL (≈ 11.4 µM) | > 16 µg/mL | > 16 µg/mL | > 16 µg/mL | 4 µg/mL (≈ 11.4 µM) | 15.4 mg/kg
CC(=O)NCC1CC(c2ccc(N3CCN(C(=O)CO)CC3)c(F)c2)=NO1 (racemic) | 4 µg/mL (≈ 10.6 µM) | 8 µg/mL (≈ 21.1 µM) | 2 µg/mL (≈ 5.29 µM) | 8 µg/mL (≈ 21.1 µM) | > 16 µg/mL | > 16 µg/mL | 16 µg/mL (≈ 42.3 µM) | 8 µg/mL (≈ 21.1 µM) | –
CC(=O)NC[C@H]1CC(c2ccc(-n3ccnc3)c(F)c2)=NO1 | 1 µg/mL (≈ 3.31 µM) | 2 µg/mL (≈ 6.62 µM) | 1 µg/mL (≈ 3.31 µM) | 4 µg/mL (≈ 13.2 µM) | > 16 µg/mL | > 16 µg/mL | 16 µg/mL (≈ 52.9 µM) | 2 µg/mL (≈ 6.62 µM) | –
CC(=O)NC[C@@H]1CC(c2cc(F)c(N3CCOCC3)c(F)c2)=NO1 | > 16 µg/mL | > 16 µg/mL | > 16 µg/mL | > 16 µg/mL | > 16 µg/mL | > 16 µg/mL | > 16 µg/mL | > 16 µg/mL | –
C/C(S)=N/C[C@H]1CC(c2cc(F)c(-n3ccnc3)c(F)c2)=NO1 | 2 µg/mL (≈ 5.95 µM) | 4 µg/mL (≈ 11.9 µM) | 2 µg/mL (≈ 5.95 µM) | 8 µg/mL (≈ 23.8 µM) | > 16 µg/mL | > 16 µg/mL | > 16 µg/mL | 4 µg/mL (≈ 11.9 µM) | –
CC(=O)NC[C@H]1CC(c2cc(F)c(N3CCNCC3)c(F)c2)=NO1 | 0.5 µg/mL (≈ 1.48 µM) | 4 µg/mL (≈ 11.8 µM) | 0.25 µg/mL (≈ 0.739 µM) | 4 µg/mL (≈ 11.8 µM) | > 16 µg/mL | 8 µg/mL (≈ 23.6 µM) | 8 µg/mL (≈ 23.6 µM) | 4 µg/mL (≈ 11.8 µM) | –
CC(=O)NC[C@H]1CC(c2ccc(-n3cccn3)c(F)c2)=NO1 | 4 µg/mL (≈ 13.2 µM) | 16 µg/mL (≈ 52.9 µM) | 4 µg/mL (≈ 13.2 µM) | 16 µg/mL (≈ 52.9 µM) | > 16 µg/mL | > 16 µg/mL | > 16 µg/mL | 16 µg/mL (≈ 52.9 µM) | –
C/C(S)=N/C[C@H]1CC(c2cc(F)c(N3CCOCC3)c(F)c2)=NO1 | 0.25 µg/mL (≈ 0.703 µM) | 1 µg/mL (≈ 2.81 µM) | 0.25 µg/mL (≈ 0.703 µM) | 1 µg/mL (≈ 2.81 µM) | > 16 µg/mL | 16 µg/mL (≈ 45 µM) | 2 µg/mL (≈ 5.63 µM) | 1 µg/mL (≈ 2.81 µM) | > 20 mg/kg
CC(=O)NCC1CC(c2ccc(C3=CCN(C(C)=O)CC3)cc2)=NO1 (stereo not given) | 4 µg/mL (≈ 11.7 µM) | 8 µg/mL (≈ 23.4 µM) | 2 µg/mL (≈ 5.86 µM) | 8 µg/mL (≈ 23.4 µM) | > 16 µg/mL | > 16 µg/mL | > 16 µg/mL | 8 µg/mL (≈ 23.4 µM) | –
CC(=O)NCC1CC(c2ccc(N3CCN(C(=O)CO)CC3)cc2)=NO1 (stereo not given) | 4 µg/mL (≈ 11.1 µM) | 16 µg/mL (≈ 44.4 µM) | 4 µg/mL (≈ 11.1 µM) | 16 µg/mL (≈ 44.4 µM) | > 16 µg/mL | > 16 µg/mL | > 16 µg/mL | 8 µg/mL (≈ 22.2 µM) | –
CC(=O)NCC1CC(c2cc(F)c(N3CCOCC3)c(Cl)c2)=NO1 (stereo not given) | 8 µg/mL (≈ 22.5 µM) | 8 µg/mL (≈ 22.5 µM) | 4 µg/mL (≈ 11.2 µM) | 16 µg/mL (≈ 45 µM) | > 16 µg/mL | > 16 µg/mL | > 16 µg/mL | 8 µg/mL (≈ 22.5 µM) | –
CC(=O)NC[C@H]1CC(c2ccc(F)c(F)c2)=NO1 | > 16 µg/mL | > 16 µg/mL | > 16 µg/mL | > 16 µg/mL | > 16 µg/mL | > 16 µg/mL | > 16 µg/mL | > 16 µg/mL | –
C/C(S)=N/C[C@H]1CC(c2ccc(-n3cccc3)c(F)c2)=NO1 | 0.5 µg/mL (≈ 1.58 µM) | 1 µg/mL (≈ 3.15 µM) | 0.5 µg/mL (≈ 1.58 µM) | 1 µg/mL (≈ 3.15 µM) | > 16 µg/mL | > 16 µg/mL | 4 µg/mL (≈ 12.6 µM) | 1 µg/mL (≈ 3.15 µM) | –
